# TRPC6 activator: mouse TRPC6 channel activation | Q61143 | HEK293-TRPC6 membrane potential dye fluorescence; hits give high values | 0.13% of 310,000 active | B-score at 10 µM;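 active means B-score of the integrated fluorescence ratio above library mean plus 3 SD, and starting fluorescence ratio within library mean plus 5 SD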;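 further: higher score means more depolarization so channel activation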
# Kir21 inh: blocks the mouse Kir2.1 inward-rectifier potassium channel; HEK293-Kir2.1, FluxOR thallium flux fluorescence; hits give low values; P35561; B-score at 10 µM; AID 1672; 0.85% of 310,000 active;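 active means fluorescence ratio B-score at or below minus 3 SD of library scores, with starting-brightness B-score within 2 SD, cut at about -4.2 in these data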;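 further: channel flux triggered by added potassium and thallium sulfate stimulus; B-score of peak minus minimum fluorescence over baseline after thallium stimulus; more negative B-score means stronger Kir2.1 block with less thallium influx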
# Target sequence (P35561 whole entry, looked up): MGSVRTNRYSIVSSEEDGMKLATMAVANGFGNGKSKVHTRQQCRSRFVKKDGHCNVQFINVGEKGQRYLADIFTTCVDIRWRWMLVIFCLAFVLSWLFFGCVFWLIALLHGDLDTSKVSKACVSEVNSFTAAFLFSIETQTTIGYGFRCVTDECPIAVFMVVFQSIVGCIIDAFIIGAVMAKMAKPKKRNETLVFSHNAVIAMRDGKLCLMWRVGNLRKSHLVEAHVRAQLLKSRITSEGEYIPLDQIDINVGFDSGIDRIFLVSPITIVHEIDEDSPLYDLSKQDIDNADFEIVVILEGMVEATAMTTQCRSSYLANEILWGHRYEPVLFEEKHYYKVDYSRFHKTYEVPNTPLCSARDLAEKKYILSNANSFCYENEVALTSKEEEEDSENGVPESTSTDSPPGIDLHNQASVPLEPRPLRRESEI
# TRPC6 inhibitor: blocks the mouse TRPC6 cation channel; Q61143; HEK293-TRPC6, membrane potential dye, ACh-evoked depolarization; hits give low values; B-score at 10 µM; 1.1% of 310,000 active; AID 2553;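 active means B-score under library mean minus 3 SD, initial fluorescence not abnormally high, positive integrated signal ratio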;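 further: B-score derived from integrated fluorescence ratio over the kinetic read; more negative B-score means stronger inhibition of depolarization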
# TRPC4 block: TRPC4 (mouse) channel inhibition | HEK293 TRPC4beta/mu-opioid, DAMGO-evoked Fluo4 calcium flux; hits give low values | B-score at 10 µM | 0.39% of 300,000 active | AID 2247;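 active means B-score over 3 SD under the library average, no early fluorescence shift, positive overall ratio signal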
#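 Assay system: HEK293 cells with stable TRPC4beta plus mu-opioid receptor expression; Probe or stimulus: DAMGO in two steps, submaximal then maximal; Dosing: single-point compound dosing; Measured by: Fluo4 calcium-dye fluorescence, kinetic read; Read-out basis: B score from integrated Fluo4 fluorescence ratio.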
# TRPC4 PAM: allosterically enhances the mouse TRPC4 cation channel | Q9QUQ5 | HEK293 TRPC4beta/mu-opioid, DAMGO EC20, Fluo-4 Ca2+ flux; hits give high values | 0.42% of 310,000 active | B-score at 10 µM;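 active means B-score of calcium response area above 5 SD of library B-scores, with initial fluorescence ratio within 5 SD of library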;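 further: B-score of integrated fluorescence ratio over time as area under calcium response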
# TRPC4 act: opens the mouse TRPC4 cation channel; Q9QUQ5; HEK293 TRPC4beta/mu-opioid, Fluo4 calcium fluorescence; hits give high values; B-score at 10 µM; 0.49% of 310,000 active;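 active means B-score above 5 SD of library B-scores, and initial fluorescence ratio not above library mean plus 5 SD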;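 further: positive B-score marks a calcium rise read as TRPC4 activation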
#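 Assay system – TRPC4beta and mu-opioid receptor HEK293 stable cells · Measured by – Fluo4 fluorescence, kinetic · Schedule – dye loading 45 min room temperature, 110 s kinetic read · Read-out – B-scored integrated calcium fluorescence ratio · Controls – buffer and maximal DAMGO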
# Numbers without * were called inactive; i = inactive. This is a sample that favours compounds with a hit; in the whole collection about 3% have one here.
SMILES,TRPC6 activator,Kir21 inh,TRPC6 inhibitor,TRPC4 block,TRPC4 PAM,TRPC4 act
Cc1ccc(C(C)C)c(OCCCNCc2cccnc2)c1,i,-5.68*,i,i,i,i
Clc1ccc(C[n+]2cc(-c3ccccc3)n3c2CCC3)cc1Cl,i,0.2,i,-6*,i,i
O=C(CSc1ccc(Cl)cc1)NNC(=O)c1ccco1,i,0.79,i,i,i,i
CCNS(=O)(=O)c1ccc(CCC(=O)NCc2ccncc2)cc1,i,2.5,i,i,i,i
CCn1c(=O)n(CC)c2cc(S(=O)(=O)N3CCc4ccccc43)ccc21,i,-4.27*,i,i,i,i
COC(=O)C1C(c2ccccc2)C(C(=O)N2CCN(C)CC2)C1c1ccccc1 (stereo unspecified),i,0.36,i,i,i,64*
C=CCC(C)(NCc1ccccc1)c1ccc(C)cc1 (stereo unspecified),i,-4.88*,i,i,i,i
CCn1c(CNc2ccccc2Cl)nnc1SCC(=O)OC1CCCCC1,i,-4.49*,i,i,i,i
S=C(N/N=C/c1cccc2ccccc12)Nc1cccc(Cl)c1,i,-1.38,i,i,i,i
Cn1ncc2c(Nc3ccc([N+](=O)[O-])cc3)nc(Cl)nc21,i,-0.02,i,i,i,i
Cc1ccccc1NCC(=O)N/N=C/c1c[nH]c2ccccc12,i,-1.18,i,i,i,i
Cc1ccc(S(=O)(=O)NCCC(=O)N2CCCCCCC2)cc1,i,-1,i,i,i,i
CC(Oc1ccccc1)C(=O)Nc1cccc(NC(=O)c2ccco2)c1 (stereo unspecified),i,-1.36,i,i,i,i
CN1CCN(CCn2c(=S)[nH]c3ccccc3c2=O)CC1,i,2,i,i,i,i
O=C(CSc1ccc([N+](=O)[O-])cn1)Nc1ccccc1N1CCOCC1,i,-4.58*,i,i,i,i
c1ccc(-c2ccccc2OCCCCn2ccnc2)cc1,i,-4.83*,i,i,i,i
CC1CCN(C(=O)N2c3ccccc3Sc3ccccc32)CC1,i,-0.01,i,i,i,i
O=C(CN1CCN(S(=O)(=O)c2ccccc2)CC1)Nc1ccc(Cl)c([N+](=O)[O-])c1,i,-1,i,i,i,i
CCOC(=O)c1sc(NC(=O)C2CC(=O)N(c3ccc(C)cc3)C2)nc1C (stereo unspecified),i,0.82,i,i,i,i
CCn1c2ccccc2c2cc(NC(=O)CNCC3CCCO3)ccc21 (stereo unspecified),i,-9.13*,i,i,i,i
COc1cc(-c2csc(NC3CCCCC3)n2)cc(OC)c1OC,i,-0.02,i,i,i,i
CS(=O)(=O)c1ccccc1-c1nnc(NC(=O)c2cccc(N3C(=O)CCC3=O)c2)o1,i,-2.11,i,i,i,i
COCC[N+]1(C)CCCCC1,i,0.26,i,i,i,i
CC(C)n1nnnc1-c1ccc(Cl)cc1,i,0.46,i,i,i,i
CC1(C#CC[N+]2(C)CCCCC2)CCC2C(O1)c1ccccc1OC2(C)C (stereo unspecified),i,1.7,i,i,21*,i
SMILES,TRPC6 activator,Kir21 inh,TRPC6 inhibitor,TRPC4 block,TRPC4 PAM,TRPC4 act
COc1cccc(C2N=C(c3ccccc3C)NO2)c1OC (stereo unspecified),i,-0.01,i,i,i,i
CC(=O)OC1=C(O)C(=O)c2ccccc2C1=O,i,0.58,i,i,i,i
C=CCN1CC(=O)N2C(c3ccccc3)c3[nH]c4ccccc4c3C[C@H]2C1=O (stereo partly specified),i,1.78,i,i,13*,i
CCn1c(N2CCN(Cc3ccc([N+](=O)[O-])cc3)CC2)nc2ccccc21,i,1.08,i,i,12*,124*
COc1cc(/C=C2\C(=O)ON=C2c2ccccc2)cc(Cl)c1O,i,-10.3*,i,-8*,i,i
C=CCn1c(NCc2ccco2)nc2ccccc21,i,-0.32,i,i,34*,i
CN(C)C(CNC(=O)c1ccccc1OCc1ccc(Cl)cc1)c1ccco1 (stereo unspecified),i,-1.82,i,-7*,i,i
Cc1nn2c(N3CCN(C)CC3)c3c(nc2c1-c1ccccc1)CCCC3,i,-2.03,i,i,28*,i
COc1ccc(Br)cc1CN(C)CC(O)COc1ccc(Br)cc1 (stereo unspecified),i,-6.51*,i,i,i,i
COCCN1C(=O)CS/C1=C(/C#N)C(=O)NCc1ccco1,i,0.1,i,i,i,i
O=C1CSC(c2cccc([N+](=O)[O-])c2)N1CCc1ccccc1 (stereo unspecified),i,-1.83,i,i,i,i
CC(C(=O)NCCCc1ccccc1)n1cccc1C(=O)c1ccccc1 (stereo unspecified),i,-6.43*,i,i,i,i
N=c1c(S(=O)(=O)c2ccc(Cl)cc2)cc2c(=O)n3ccccc3nc2n1CCN1CCOCC1,i,-0.84,i,i,i,i
OCCC1CN(Cc2cccc(-n3cccn3)c2)CCN1Cc1ccccc1 (stereo unspecified),i,-0.64,i,i,i,i
Cc1ccc(C)c2[nH]c(=O)c(C(c3nnnn3Cc3ccco3)N3CCc4ccccc4C3)cc12 (stereo unspecified),i,-1.25,i,i,11*,i
O=C(NC1CCN(C(=O)c2cccc([N+](=O)[O-])c2)CC1)c1ccccc1,i,0.1,i,i,i,i
COc1ccc(CC(O)COS(N)(=O)=O)cc1 (stereo unspecified),i,-0.31,i,i,i,i
COc1cc([N+](=O)[O-])cc(/C=C2/SC(=S)N(Cc3ccccc3)C2=O)c1O,i,-1.57,-6.31*,i,i,i
CN(Cc1ccccc1)C(=O)c1ccc2c(c1)OCO2,i,0.58,i,i,i,i
O=C(CN1C(=O)C2CCCCC2C1=O)N1CCN(c2ncccn2)CC1 (stereo unspecified),i,0.08,i,i,i,i
COc1ccc(C(=O)NC(=S)NNC(=O)c2cccnc2)cc1,i,1.53,i,i,i,i

# From PubChem BioAssay
